ChEMBL document CHEMBL1134845, “Syntheses and biological activities of a novel group of steroidal derived inhibitors for human Cdc25A protein phosphatase” (J Med Chem, 2001)

Key:
[1] = target: T1, M-phase inducer phosphatase 1 (Homo sapiens, UniProt P30304); assay: Inhibitory activity tested against cell division cycle 25A (assay using p-nitrophenyl phosphate (pNPP) as substrate)
T1 sequence (P30304 whole entry): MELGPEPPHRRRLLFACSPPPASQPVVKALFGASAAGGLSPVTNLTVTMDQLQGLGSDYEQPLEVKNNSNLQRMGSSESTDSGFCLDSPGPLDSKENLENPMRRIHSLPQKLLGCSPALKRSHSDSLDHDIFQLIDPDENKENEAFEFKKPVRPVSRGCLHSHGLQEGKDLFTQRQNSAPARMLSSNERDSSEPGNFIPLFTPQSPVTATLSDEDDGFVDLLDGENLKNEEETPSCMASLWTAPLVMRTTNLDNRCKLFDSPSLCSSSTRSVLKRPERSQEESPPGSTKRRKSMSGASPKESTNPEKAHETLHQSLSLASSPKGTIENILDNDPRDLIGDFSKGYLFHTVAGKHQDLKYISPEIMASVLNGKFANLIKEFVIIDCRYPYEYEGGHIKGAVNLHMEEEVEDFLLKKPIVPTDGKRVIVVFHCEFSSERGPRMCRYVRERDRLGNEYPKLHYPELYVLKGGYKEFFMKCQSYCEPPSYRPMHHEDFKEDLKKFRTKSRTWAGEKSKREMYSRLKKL

SF-268 = assay: Growth inhibitory activity was determined against SF-268 cancer cell line of CNS cancer; format: functional; conditions: Homo sapiens
How it was run: (§1)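 NCI 60 human tumour cell line screen run at the National Cancer Institute. Cell growth and viability read with the protein stain sulforhodamine B, which binds basic amino acids of cells left attached after washing. […] MG MID is the mean GI50 calculated over all panels.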

T47D = assay: Growth inhibitory activity was determined against T-47D cancer cell line of Breast cancer; format: functional, Homo sapiens
How it was run: as §1

HT-29 = assay: Growth inhibitory activity was determined against HT-29 cancer cell line colon cancer; format: functional, Homo sapiens
How it was run: as §1

A549 [2] = assay: Growth inhibitory activity was determined against A549/ATCC cancer cell line of non-small cell lung cancer; format: functional, Homo sapiens
How it was run: as §1

BT-549 (Homo sapiens) = assay: Growth inhibitory activity was determined against BT-549 cancer cell line of Breast cancer
OVCAR-8 = assay: Growth inhibitory activity was determined against OVCAR-8 cancer cell line of Ovarian cancer; format: functional; conditions: Homo sapiens
How it was run: as §1

786-0 = assay: Growth inhibitory activity was determined against 786-0 cancer cell line of renal cancer; format: functional; conditions: Homo sapiens
How it was run: as §1

PC-3 [3] = assay: Growth inhibitory activity was determined against PC-3 cancer cell line of Prostate cancer; format: functional; conditions: Homo sapiens
How it was run: as §1

SK-MEL-5 = assay: Growth inhibitory activity was determined against SK-MEL-5 cancer cell line of melanoma; format: functional, Homo sapiens
How it was run: as §1

UO-31 = assay: Growth inhibitory activity was determined against UO-31 cancer cell line of renal cancer; format: functional; conditions: Homo sapiens
How it was run: as §1

SF-539 = assay: Growth inhibitory activity was determined against SF-539 cancer cell line of CNS cancer; format: functional; conditions: Homo sapiens
How it was run: as §1

OVCAR-3 = assay: Growth inhibitory activity was determined against OVCAR-3 cancer cell line of Ovarian cancer; format: functional; conditions: Homo sapiens
How it was run: as §1

SN12C = assay: Growth inhibitory activity was determined against SN12C cancer cell line of renal cancer; format: functional; conditions: Homo sapiens
How it was run: as §1

[4] = target: T1, M-phase inducer phosphatase 1; assay: Inhibitory activity tested against cell division cycle 25A (assay using fluorescein diphosphate (FDP) as substrate)
How it was run: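 Recombinant human GST-Cdc25A fusion protein, each batch calibrated so that FDP was dephosphorylated linearly over 20 min. Fluorescein diphosphate was the substrate. Reactions ran 15 min at 25 °C in the dark and were stopped with sodium orthovanadate. IC50 came from at least two independent runs, each in triplicate.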

U-251 = assay: Growth inhibitory activity was determined against U-251 cancer cell line of CNS cancer; format: functional; conditions: Homo sapiens
How it was run: as §1

NCI-H522 = assay: Growth inhibitory activity was determined against NCI-H522 cancer cell line of non-small cell lung cancer; format: functional; conditions: Homo sapiens
How it was run: as §1

NCI-H23 = assay: Growth inhibitory activity was determined against NCI-H23 cancer cell line of non-small cell lung cancer; format: functional, Homo sapiens
How it was run: as §1

COLO 205 = assay: Growth inhibitory activity was determined against COLO 205 cancer cell line colon cancer; format: functional, Homo sapiens
How it was run: as §1

LOX IMVI = assay: Growth inhibitory activity was determined against LOX IMVI cancer cell line of melanoma; format: functional, Homo sapiens
How it was run: as §1

NCI/ADR-RES = assay: Growth inhibitory activity was determined against NCI/ADR-RES cancer cell line of Breast cancer; format: functional, Homo sapiens
How it was run: as §1

[5] = target: T1, M-phase inducer phosphatase 1; assay: Inhibitory activity tested against cell division cycle 25A (assay using p-nitro phenyl phosphate (pNPP) as substrate)
A549 [6] = assay: Inhibitory activity against A549 human adenocarcinoma; format: functional, cell-based
How it was run: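 Soft agar clonogenic assay of anchorage-independent growth, using HT-29 colon and A549 lung adenocarcinoma cells. The value is the compound concentration that cut colony number to 50% of control.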

[7] = target: T2, Receptor-type tyrosine-protein phosphatase C (Homo sapiens, UniProt P08575); assay: Inhibitory activity tested against Human CD45 Phosphatase (assay using p-nitrophenyl phosphate (pNPP) as substrate)
T2 sequence (P08575 whole entry): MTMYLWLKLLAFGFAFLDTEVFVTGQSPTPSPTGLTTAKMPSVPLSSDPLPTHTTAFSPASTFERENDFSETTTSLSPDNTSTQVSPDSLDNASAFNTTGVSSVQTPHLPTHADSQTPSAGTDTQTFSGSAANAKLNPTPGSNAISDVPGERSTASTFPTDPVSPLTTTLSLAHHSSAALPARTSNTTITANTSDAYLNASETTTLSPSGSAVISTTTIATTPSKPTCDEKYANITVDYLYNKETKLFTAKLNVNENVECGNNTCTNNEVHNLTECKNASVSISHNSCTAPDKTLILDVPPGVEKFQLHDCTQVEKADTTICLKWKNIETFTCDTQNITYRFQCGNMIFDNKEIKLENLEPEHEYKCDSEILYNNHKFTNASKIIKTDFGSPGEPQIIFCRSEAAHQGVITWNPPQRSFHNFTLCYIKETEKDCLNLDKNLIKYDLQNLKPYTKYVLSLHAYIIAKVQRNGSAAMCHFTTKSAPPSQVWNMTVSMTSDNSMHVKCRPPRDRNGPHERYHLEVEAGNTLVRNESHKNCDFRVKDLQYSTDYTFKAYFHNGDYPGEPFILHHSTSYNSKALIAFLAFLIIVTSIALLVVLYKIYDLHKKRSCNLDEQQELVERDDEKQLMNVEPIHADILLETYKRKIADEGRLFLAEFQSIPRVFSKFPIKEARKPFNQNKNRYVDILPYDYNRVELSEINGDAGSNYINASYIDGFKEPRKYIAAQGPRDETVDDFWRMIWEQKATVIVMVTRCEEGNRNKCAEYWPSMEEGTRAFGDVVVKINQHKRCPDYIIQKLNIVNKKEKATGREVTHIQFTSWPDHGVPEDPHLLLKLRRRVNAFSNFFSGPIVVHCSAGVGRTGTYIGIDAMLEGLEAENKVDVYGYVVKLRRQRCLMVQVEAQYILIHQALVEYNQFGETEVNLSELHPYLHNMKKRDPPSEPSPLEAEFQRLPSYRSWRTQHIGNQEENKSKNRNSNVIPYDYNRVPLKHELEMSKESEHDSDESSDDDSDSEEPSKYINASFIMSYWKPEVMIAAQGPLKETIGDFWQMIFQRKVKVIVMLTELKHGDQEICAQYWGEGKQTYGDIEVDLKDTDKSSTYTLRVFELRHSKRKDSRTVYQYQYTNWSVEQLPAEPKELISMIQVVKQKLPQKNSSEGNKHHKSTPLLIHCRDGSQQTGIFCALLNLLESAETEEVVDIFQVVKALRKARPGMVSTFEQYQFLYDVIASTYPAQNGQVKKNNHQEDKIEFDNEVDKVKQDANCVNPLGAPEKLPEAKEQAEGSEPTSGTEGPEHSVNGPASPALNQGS

HCC 2998 = assay: Growth inhibitory activity was determined against HCC2998 cancer cell line colon cancer; format: functional, Homo sapiens
How it was run: as §1

PC-3 [8] = assay: Growth inhibitory activity PC-3 cancer cell line of Prostate cancer; format: functional; conditions: Homo sapiens
How it was run: as §1

[9] = target: Receptor-type tyrosine-protein phosphatase C, CD45 (Homo sapiens) (UniProt P08575); assay: Inhibitory activity tested against human CD45 (receptor-type tyrosine-protein phosphatase C)
[10] = substrate: C=C(CCCCC#N)[C@H]1CC[C@]2(C)[C@@H]([C@H](C)CCCC(C)C)CC[C@H]2[C@@H]1CC(=O)O
[11] = substrate: C=C(CCCCC#N)[C@H]1CC[C@]2(C)[C@@H]([C@H](C)CCCC(C)C)CC[C@H]2[C@@H]1CC(=O)O; conditions: 2.5 uM
[12] = substrate: C=C(CCCCC#N)[C@H]1CC[C@]2(C)[C@@H]([C@H](C)CCCC(C)C)CC[C@H]2[C@@H]1CC(=O)O; conditions: 1.25 uM
[13] = substrate: C=C(CCCCC#N)[C@H]1CC[C@]2(C)[C@@H]([C@H](C)CCCC(C)C)CC[C@H]2[C@@H]1CC(=O)O; remark: listed apart in the source
[14] = substrate: C=C(CCCCC#N)[C@H]1CC[C@]2(C)[C@@H]([C@H](C)CCCC(C)C)CC[C@H]2[C@@H]1CC(=O)O; remark: listed apart in the source
[15] = substrate: C=C(CCCCC#N)[C@H]1CC[C@]2(C)[C@@H]([C@H](C)CCCC(C)C)CC[C@H]2[C@@H]1CC(=O)O; conditions: 5 uM
[16] = substrate: C=C(CCCCC#N)[C@H]1CC[C@]2(C)[C@@H]([C@H](C)CCCC(C)C)CC[C@H]2[C@@H]1CC(=O)O; conditions: 0.625 uM
[17] = substrate: C=C(CCCCC#N)[C@H]1CC[C@]2(C)[C@@H]([C@H](C)CCCC(C)C)CC[C@H]2[C@@H]1CC(=O)O; remark: listed apart in the source

## CC1=CC[C@H]2C(C)(C)CCC[C@]2(C)[C@H]1C(C)[C@H](OS(=O)(=O)O)[C@H](C)CCCc1ccoc1 (stereo partly drawn)
[1]
  IC50: 7.8 µM

## CC(C)CCCC(C)[C@H]1CC[C@H]2[C@@H]3CC(=O)O[C@](C)(CC/C=C\C#N)[C@H]3CC[C@]12C (stereo partly drawn)
SF-268
  GI50: 3.19 µM
T47D; Homo sapiens, T47D
  GI50: 8.35 µM
HT-29; Homo sapiens, HT-29
  GI50: 4.85 µM
A549 [2]; Homo sapiens, A549
  GI50: 15 µM
BT-549 (Homo sapiens); Homo sapiens, BT-549
  GI50: > 25 µM
OVCAR-8
  GI50: 8.72 µM
786-0
  GI50: 7.54 µM
PC-3 [3]
  GI50: 9.73 µM
SK-MEL-5; Homo sapiens, SK-MEL-5
  GI50: 4.57 µM
UO-31
  GI50: 0.39 µM
SF-539
  GI50: > 25 µM
OVCAR-3
  GI50: 13.3 µM
SN12C
  GI50: 5.08 µM
[4]
  IC50: 29 µM
U-251
  GI50: 9.49 µM
NCI-H522
  GI50: 0.89 µM
NCI-H23; Homo sapiens, NCI-H23
  GI50: 14.8 µM
COLO 205; Homo sapiens, COLO 205
  GI50: 8.49 µM
LOX IMVI; Homo sapiens, LOX IMVI
  GI50: 5.15 µM
NCI/ADR-RES; Homo sapiens, NCI/ADR-RES
  GI50: > 25 µM
[5]
  IC50: > 100 µM
A549 [6]
  IC50: 7.2 µM
[7]
  IC50: > 100 µM

## CC(C)CCCC(C)[C@H]1CC[C@H]2[C@H](CC(=O)O)[C@@H](C(C)CCCCC#N)CC[C@]12C (stereo in doubt; 22)
T47D
  GI50: 9.27 µM
HT-29
  GI50: 5.18 µM
A549 [2]
  GI50: 4.35 µM
BT-549 (Homo sapiens)
  GI50: 6.2 µM
OVCAR-8
  GI50: 8.02 µM
786-0
  GI50: 7.18 µM
HCC 2998
  GI50: 4.77 µM
SK-MEL-5
  GI50: 7.71 µM
UO-31
  GI50: 8.74 µM
SF-539
  GI50: 5.01 µM
OVCAR-3
  GI50: 5.19 µM
SN12C
  GI50: 6.46 µM
[4]
  IC50: 1.9 µM
U-251
  GI50: 4.35 µM
PC-3 [8]
  GI50: 6.88 µM
NCI-H23
  GI50: 5.85 µM
[9]
  IC50: 8.6 µM
COLO 205
  GI50: 5.55 µM
LOX IMVI
  GI50: 4.69 µM
NCI/ADR-RES
  GI50: 8.2 µM
[7]
  IC50: 8.6 µM

B1: M-phase inducer phosphatase 1 (Homo sapiens), P30304 (protein)
chain: MELGPEPPHRRRLLFACSPPPASQPVVKALFGASAAGGLSPVTNLTVTMDQLQGLGSDYEQPLEVKNNSNLQRMGSSESTDSGFCLDSPGPLDSKENLENPMRRIHSLPQKLLGCSPALKRSHSDSLDHDIFQLIDPDENKENEAFEFKKPVRPVSRGCLHSHGLQEGKDLFTQRQNSAPARMLSSNERDSSEPGNFIPLFTPQSPVTATLSDEDDGFVDLLDGENLKNEEETPSCMASLWTAPLVMRTTNLDNRCKLFDSPSLCSSSTRSVLKRPERSQEESPPGSTKRRKSMSGASPKESTNPEKAHETLHQSLSLASSPKGTIENILDNDPRDLIGDFSKGYLFHTVAGKHQDLKYISPEIMASVLNGKFANLIKEFVIIDCRYPYEYEGGHIKGAVNLHMEEEVEDFLLKKPIVPTDGKRVIVVFHCEFSSERGPRMCRYVRERDRLGNEYPKLHYPELYVLKGGYKEFFMKCQSYCEPPSYRPMHHEDFKEDLKKFRTKSRTWAGEKSKREMYSRLKKL
[10]
  Km: 33.6 µM
[11]
  Vmax: 3070
[12]
  Vmax: 4260
[13]
  Km: 32.3 µM
[14]
  Km: 23.1 µM
[15]
  Vmax: 632
[16]
  Vmax: 4610
[17]
  Km: 37.4 µM
